Measured values as given in PubChem BioAssay.
Calls of active or inactive are those of the source.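 The calls were made as follows, unless noted: active = viability loss from added drug above about 55%, and viability with drug at most 40%, in both replicates (limit read from the data, passing the limit was not always enough); inconclusive = both conditions met in only one replicate; inactive = neither replicate meets both conditions.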

Legend:
[1] = Her2 expression decrease, cell viability multiplex – SKBR3 breast tumor cells, AlphaScreen, ATP viability, primary screen (AID 461;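 active = Her2 level under about 52% in both replicate screens, with viability over 70% of control, limit read from the data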;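 as to Her2 level: lower value means less Her2 protein in the cells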;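 as to viability: percent of carrier control wells set as 100% viability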); details: SKBR3 Her2 protein level, 18-24 h, measured here: SKBR3 viability, ATP luminescence, at 10 µM
[2] = biological target: Receptor tyrosine-protein kinase erbB-2 (Homo sapiens) (UniProt P04626); experiment: as above; details: 18-24 h, at 10 µM, stronger effect = lower value
Sequence of Receptor tyrosine-protein kinase erbB-2 (Homo sapiens) (P04626 whole entry, looked up): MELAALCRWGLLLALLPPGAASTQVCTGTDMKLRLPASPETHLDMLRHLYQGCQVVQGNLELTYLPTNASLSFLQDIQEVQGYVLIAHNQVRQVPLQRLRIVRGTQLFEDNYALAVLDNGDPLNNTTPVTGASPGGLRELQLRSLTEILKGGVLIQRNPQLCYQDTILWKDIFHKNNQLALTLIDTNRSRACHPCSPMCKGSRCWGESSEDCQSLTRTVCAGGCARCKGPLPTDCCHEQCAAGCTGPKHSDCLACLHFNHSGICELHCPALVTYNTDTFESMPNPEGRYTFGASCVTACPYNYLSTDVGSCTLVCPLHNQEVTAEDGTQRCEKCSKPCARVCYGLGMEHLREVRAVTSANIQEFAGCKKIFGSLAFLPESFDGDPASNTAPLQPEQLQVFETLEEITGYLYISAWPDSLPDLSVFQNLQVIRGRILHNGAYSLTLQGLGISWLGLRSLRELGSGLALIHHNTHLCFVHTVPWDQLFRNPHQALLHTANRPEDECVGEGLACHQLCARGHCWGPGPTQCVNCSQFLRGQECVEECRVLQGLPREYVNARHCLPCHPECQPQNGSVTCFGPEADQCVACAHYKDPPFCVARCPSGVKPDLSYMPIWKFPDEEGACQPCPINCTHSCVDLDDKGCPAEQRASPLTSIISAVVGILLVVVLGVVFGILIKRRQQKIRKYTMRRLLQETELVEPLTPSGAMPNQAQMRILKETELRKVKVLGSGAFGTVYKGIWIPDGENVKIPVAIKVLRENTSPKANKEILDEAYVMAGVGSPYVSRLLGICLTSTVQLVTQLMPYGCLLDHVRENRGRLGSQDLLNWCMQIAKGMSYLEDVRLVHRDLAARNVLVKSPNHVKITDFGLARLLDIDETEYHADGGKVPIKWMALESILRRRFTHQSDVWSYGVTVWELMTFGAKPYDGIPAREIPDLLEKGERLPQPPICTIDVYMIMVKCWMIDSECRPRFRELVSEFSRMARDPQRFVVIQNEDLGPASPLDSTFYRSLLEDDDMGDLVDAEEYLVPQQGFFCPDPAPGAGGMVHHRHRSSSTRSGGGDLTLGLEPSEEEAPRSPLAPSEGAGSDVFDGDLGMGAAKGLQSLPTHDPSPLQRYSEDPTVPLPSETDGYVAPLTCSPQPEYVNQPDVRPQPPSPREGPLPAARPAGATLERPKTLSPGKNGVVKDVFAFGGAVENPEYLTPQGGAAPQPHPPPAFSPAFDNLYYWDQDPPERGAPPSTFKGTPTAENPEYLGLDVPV

[3] = reduced viability of SK-BR-3 breast cancer cells – cell-based, 24 h, human, pilot screen (AID 572;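 active = viability at or below 10% of carrier control in both of two separate runs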;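 also: compound exposure lasted between 18 and 24 h rather than exactly 24 h; 100% = carrier-treated control wells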); details: SK-BR-3 viability, CellTiter-Glo luminescence, at 10 µM, stronger effect = lower value
[4] = HUVEC growth inhibition – cell-based, human, primary screen (AID 575;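 active = viability at or below 30% in both replicate assays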;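 also: 100% = median of untreated cell wells with 0.1% DMSO on each plate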); details: HUVEC proliferation, CellTiter-Glo luminescence, 72 h; at 10 µM; stronger effect = lower value
Summary of the method: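 Assay system: primary human umbilical vein endothelial cells / Buffer or medium: endothelial basal medium with 2% FBS plus growth supplements / Compound dosing: one dose, 10 µM final, 0.1% DMSO / Timing: 72 h treatment at 37 °C / Signal: CTG luminescence / Benchmarks: 32 DMSO-only cell-control wells (high), 32 MePR drug-control wells (low) per plate / Plate: collagen-coated 384-well format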

[5] = MRP1 drug-resistance reversers in H69AR cells – cell-based, doxorubicin co-treatment, pilot screen (AID 601); details: CellTiter-Glo, 72 h, at 10 µM; for differential viability (reversal): stronger effect = higher value
[6] = yeast transport mutant growth inhibition pilot in 384-well plates, post-Golgi transport modulator project (AID 636; in the data active = inhibition above about 31%); details: absorbance 615 nm, about 18 h, stronger effect = higher value
[7] = growth suppression of yeast trafficking mutant, preliminary HTS, modulators of trafficking downstream of Golgi apparatus project, 1536-format plate, OD 615 nm (AID 637; in the data active = inhibition above about 30%); details: yeast transport mutant growth, absorbance 615 nm, 18 h; stronger effect = higher value
[8] = H69AR cell proliferation blockers – human, duplicate replicates, primary screen (AID 580;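 active = viability at or under a set limit in both replicates, limit being median viability minus 3 SD, cut at about 48% in these data, passing the limit was not always enough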;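 also: 100% = mean luminescence of untreated wells and 0% = no signal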); details: H69AR lung tumor cells viability, ATP luminescence, 72 h; at 10 µM; stronger effect = lower value
[9] = H69AR cells + 2 uM doxorubicin, measured here: viability with 2 uM doxorubicin, stronger effect = lower value
[10] = H69AR cells, compound alone cytotoxicity

SMILES | viability [1] [%] | Her2 level [2] | viability [3] | viability [4] | differential viability (reversal) ([5]; H69AR cells + 2 uM doxorubicin) | viability [5, 9] [%] | viability [5, 10] [%] | inhibition [6] | inhibition [7] | viability [8]
COc1ccc(N2C(=O)C(Cl)=C(Nc3c(C)n(C)n(-c4ccccc4)c3=O)C2=O)cc1 | 94 | 68% (inactive) | 94% (inactive) | 81.1% (inactive) | 10% (inactive) | 35.3 | 45.3 | -1.71% (inactive) | -6.03% (inactive) | –
Cc1csc2ncc(C(=O)Nc3ccccc3Cl)c(=O)n12 | 87.5 | 86% (inactive) | 87.5% (inactive) | 66.8% (inactive) | 3.82% (inactive) | 44.5 | 48.3 | -4.13% (inactive) | 4.5% (inactive) | –
N#CC(C(=O)C1CCCCC1)c1nc2ccccc2[nH]1 (centres undefined) | 91.5 | 89.5% (inactive) | 91.5% (inactive) | 82% (inactive) | -19.9% (inactive) | 76.1 | 56.1 | 0.66% (inactive) | 20.6% (inactive) | –
Cc1ccc(/C=c2\s/c(=C(/C#N)C(=O)N3CCCC3)n(Cc3ccco3)c2=O)s1 | 87.5 | 79% (inactive) | 87.5% (inactive) | 59.3% (inactive) | 15.8% (inactive) | 28.1 | 43.9 | -1.95% (inactive) | 1.9% (inactive) | –
Cc1ccc(NC(=O)COS(=O)c2ccc(C)cc2)cc1 (centres undefined) | 97 | 95.5% (inactive) | 97% (inactive) | 69% (inactive) | -2.71% (inactive) | 41.3 | 38.6 | -1.69% (inactive) | -0.63% (inactive) | –
O=C(Nc1sc2c(c1C(=O)NCc1ccco1)CCCC2)c1ccc2c(c1)OCO2 | 89.5 | 92.5% (inactive) | 89.5% (inactive) | 78.7% (inactive) | -11.3% (inactive) | 72.7 | 61.4 | 1.22% (inactive) | -6.35% (inactive) | –
C=C(C)COc1ccc(-c2nc(N)ncc2Oc2ccccc2OCC)c(O)c1 | 79 | 84.5% (inactive) | 79% (inactive) | 85.5% (inactive) | -12.4% (inactive) | 51.6 | 39.1 | -0.66% (inactive) | 24.4% (inactive) | –
CCc1ccc2oc(-c3cc(N)ccc3Cl)nc2c1 | 102 | 87.5% (inactive) | 102% (inactive) | – | -12.2% (inactive) | 89.4 | 77.2 | -0.54% (inactive) | -4% (inactive) | 77.2% (inactive)
C=CCSC1=C(C#N)C(c2ccccc2C)CC(=O)N1 (centres undefined) | 95.5 | 99% (inactive) | 95.5% (inactive) | 89% (inactive) | -0.42% (inactive) | 10.6 | 10.1 | -2.21% (inactive) | -2.38% (inactive) | –
CO[C@H]1C=CO[C@@]2(C)Oc3c(C)c(O)c4c(O)c(c(C=NN5CCN(C)CC5)c(O)c4c3C2=O)NC(=O)C(C)=CC=C[C@H](C)[C@H](O)[C@@H](C)[C@@H](O)[C@@H](C)[C@H](OC(C)=O)[C@@H]1C | 90.5 | 85.5% (inactive) | 90.5% (inactive) | – | 1.53% (inactive) | 87.3 | 88.9 | – | – | 88.9% (inactive)
COc1ccc(CNc2oc(COc3ccccc3Cl)nc2C#N)cc1 | 84 | 68.5% (inactive) | 84% (inactive) | – | -4.78% (inactive) | 92.1 | 87.3 | 0.26% (inactive) | 14.1% (inactive) | 87.3% (inactive)
CCC1CCc2c(sc3ncnc(N4CCOCC4)c23)C1 (centres undefined) | 89.5 | 87% (inactive) | 89.5% (inactive) | – | -14.3% (inactive) | 104 | 89.3 | -5.14% (inactive) | -0.16% (inactive) | 89.3% (inactive)
COc1ccc(-c2cc3c(=O)n(CC(=O)NC4CCN(Cc5ccccc5)CC4)ncn3n2)cc1 | 75 | 103% (inactive) | 75% (inactive) | – | -0.715% (inactive) | 75 | 74.2 | -5.66% (inactive) | -0.83% (inactive) | 74.2% (inactive)
CC(C)Cc1nc(N2CCN(C(=O)c3ccco3)CC2)c(C#N)c2c1CCC2 | 172 | 93% (inactive) | 172% (inactive) | – | 2.99% (inactive) | 81.5 | 84.5 | -6.71% (inactive) | 1.15% (inactive) | 84.5% (inactive)
O=C(Cn1nc(-c2ccc(Cl)cc2)ccc1=O)NCCCN1CCN(Cc2ccccc2)CC1 | 75 | 106% (inactive) | 75% (inactive) | – | -3.28% (inactive) | 93.4 | 90.1 | -0.26% (inactive) | -3.55% (inactive) | 90.1% (inactive)
CCOC(=O)c1c(C)oc2c1c(C=NCc1ccccn1)c(O)c1ccccc12 | 154 | 22% (active) | 154% (inactive) | – | 6.13% (inactive) | 10.3 | 16.5 | -8.38% (inactive) | 3.67% (inactive) | 16.5% (active)
CSc1nc(N2CCOCC2)c2c(c1C#N)CCCCC2 | 112 | 96% (inactive) | 112% (inactive) | – | 12.9% (inactive) | 73.9 | 86.8 | 0.79% (inactive) | 17.9% (inactive) | 86.8% (inactive)
CC(=O)N1CCN(c2ccc(NC(=O)c3ccc(C(C)(C)C)cc3)cc2)CC1 | 74.5 | 94% (inactive) | 74.5% (inactive) | 38.7% (inactive) | -12.4% (inactive) | 56.6 | 44.2 | -6.08% (inactive) | -11.3% (inactive) | –
CCOC(=O)N1CCC(NC(=O)c2ccc3nc(N4CCOCC4)sc3c2)CC1 | 102 | 105% (inactive) | 102% (inactive) | – | -2.62% (inactive) | 99.7 | 97.1 | -4.74% (inactive) | -0.32% (inactive) | 97.1% (inactive)
O=C(CC(=O)c1cc(Cl)ccc1O)c1ccccc1 | 131 | 89% (inactive) | 131% (inactive) | – | -9.6% (inactive) | 21 | 11.4 | 94.7% (active) | 61.3% (active) | 11.4% (active)
CC(C)Cn1c(=O)c(C(=O)NCc2ccccn2)c(O)c2ccccc21 | 110 | 78.5% (inactive) | 110% (inactive) | 61.4% (inactive) | -15% (inactive) | 67.3 | 52.3 | -7.43% (inactive) | -3.17% (inactive) | –
Cc1ccc(S(=O)(=O)N2CCOCC2)cc1C(=O)Nc1ccc(-c2cn3ccsc3n2)cc1 | 80 | 80.5% (inactive) | 80% (inactive) | 58.7% (inactive) | -0.105% (inactive) | 70.8 | 70.7 | -2.63% (inactive) | -2.86% (inactive) | –
CC(C)C[C@H]1C(=O)N2CCC[C@H]2[C@]2(O)O[C@](NC(=O)[C@@H]3C=C4c5cccc6[nH]c(Br)c(c56)CC4N(C)C3)(C(C)C)C(=O)N12 (some centres undefined) | 138 | 71% (inactive) | 138% (inactive) | – | 11.8% (inactive) | 72.4 | 84.2 | – | – | 84.2% (inactive)
COc1ccccc1NC(=O)Cn1nnc(-c2ccccc2NC(=O)c2ccco2)n1 | 91.5 | 72.5% (inactive) | 91.5% (inactive) | – | -4.18% (inactive) | 10.9 | 6.73 | -5.41% (inactive) | 0.66% (inactive) | 6.73% (active)
COc1ccc(-c2noc(CCC(=O)NCCCN3CCC(Cc4ccccc4)CC3)n2)cc1 | 87.5 | 77% (inactive) | 87.5% (inactive) | 33.1% (inactive) | -1.48% (inactive) | 64.4 | 63 | 1.05% (inactive) | -6% (inactive) | –
CN1CCc2nc(SCCOc3ccccc3)c(C#N)cc2C1 | 150 | 25% (active) | 150% (inactive) | – | -13.7% (inactive) | 98.5 | 84.8 | -1.69% (inactive) | 0.67% (inactive) | 84.8% (inactive)
Cc1cccc(Nc2ncc3c(n2)CC(c2ccco2)CC3=O)c1 (centres undefined) | 81.5 | 83% (inactive) | 81.5% (inactive) | – | -2.41% (inactive) | 77.9 | 75.5 | 0.26% (inactive) | 4.17% (inactive) | 75.5% (inactive)
